Results on 21 molecules are retold here after ChEMBL document CHEMBL4765265, “4-Substituted picolinohydrazonamides as a new class of potential antitubercular agents” (Eur J Med Chem, 2020).

For assay [1], the system named is Mycobacterium tuberculosis. Put plainly: Antimycobacterial activity against Mycobacterium tuberculosis H37Rv. Format: functional. A digest of the protocol: (§1)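 Classical test-tube successive twofold dilution in Youmans' modification of Proskauer and Beck liquid medium with 10% bovine serum. Inoculum from 14-day-old cultures. Compounds dissolved in ethylene glycol (stock 10 mg/mL), tested at […]. Incubation at 37 °C. MIC is the lowest concentration inhibiting growth relative to a compound-free tube. Isoniazid, pyrazinamide and rifampicin served as references.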

For assay [2], the system named is Mycobacterium tuberculosis. The assay is described as follows: Antimycobacterial activity against patient derived Mycobacterium tuberculosis Spec. 210. Format: functional. In a few lines:
as §1

For assay [3], the system named is Staphylococcus aureus. Put plainly: Antibacterial activity against Staphylococcus aureus ATCC 6538 assessed as reduction in bacterial growth incubated for 24 hrs by broth microdilution assay. Format: functional. A digest of the protocol:
(§2)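 Twofold serial broth microdilution in Mueller-Hinton broth, supplemented with 5% lysed sheep blood for fastidious species. […]. Inoculum was set to 0.5 McFarland in 0.85% NaCl, giving a final 1.5 × 10⁶ CFU/mL. Plates were incubated 24 h at 35 °C. MIC was read visually as the lowest concentration with complete growth inhibition. Controls: 10% DMSO (final), growth and sterility. Triplicate.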
(In general: Broth dilution looks for growth in wells or tubes with falling amounts of substance.)

In assay [4] the test system is Bacillus cereus. The assay is described as follows: Antibacterial activity against Bacillus cereus ATCC 10876 assessed as reduction in bacterial growth incubated for 24 hrs by broth microdilution assay. The class given is functional. A digest of the protocol: as §2
Assay [5] has as its system Bacillus subtilis. Put plainly: Antibacterial activity against Bacillus subtilis ATCC 6633 assessed as reduction in bacterial growth incubated for 24 hrs by broth microdilution assay. Format: functional. A digest of the protocol: as §2
For assay [6], the system named is Micrococcus luteus. Put plainly: Antibacterial activity against Micrococcus luteus ATCC 10240 assessed as reduction in bacterial growth incubated for 24 hrs by broth microdilution assay. The class given is functional. In a few lines:
as §2

The subject of assay [7] is Staphylococcus aureus. The assay is described as follows: Antibacterial activity against Staphylococcus aureus ATCC 25923 assessed as reduction in bacterial growth incubated for 24 hrs by broth microdilution assay. The class given is functional. A digest of the protocol: as §2
In assay [8] the test system is Proteus mirabilis. Put plainly: Antibacterial activity against Proteus mirabilis ATCC […] assessed as reduction in bacterial growth incubated for 24 hrs by broth microdilution assay. The class given is functional. A digest of the protocol: as §2
Assay [9] deals with Staphylococcus epidermidis. Put plainly: Antibacterial activity against Staphylococcus epidermidis ATCC 12228 assessed as reduction in bacterial growth incubated for 24 hrs by broth microdilution assay. Format: functional. A digest of the protocol:
as §2

Assay [10] concerns Klebsiella pneumoniae. Put plainly: Antibacterial activity against Klebsiella pneumoniae ATCC 13883 assessed as reduction in bacterial growth incubated for 24 hrs by broth microdilution assay. The class given is functional. In a few lines:
as §2

The test system of assay [11] is Staphylococcus aureus. The assay is described as follows: Antibacterial activity against Staphylococcus aureus ATCC 43300 assessed as reduction in bacterial growth incubated for 24 hrs by broth microdilution assay. Format: functional. In a few lines: as §2
The subject of assay [12] is Candida parapsilosis. The assay is described as follows: Antifungal activity against Candida parapsilosis ATCC 22019 assessed as reduction in fungal growth incubated for 48 hrs by broth microdilution assay. The class given is functional. As to conditions: Lodderomyces parapsilosis. A digest of the protocol: (§3)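 Yeasts were tested by twofold broth microdilution in Mueller-Hinton broth with 2% glucose at final concentrations of 0.98–1000 µg/mL. Inoculum was prepared from 0.5 McFarland suspensions in 0.85% NaCl, giving a final 5 × 10⁴ CFU/mL. Incubation was 48 h at 30 °C. MIC was the lowest concentration visually showing complete growth inhibition. Controls: 10% DMSO (final), growth and sterility. Triplicate.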

The test system of assay [13] is Streptococcus pneumoniae. The assay is described as follows: Antibacterial activity against Streptococcus pneumoniae ATCC 49619 assessed as reduction in bacterial growth incubated for 24 hrs by broth microdilution assay. Format: functional. In a few lines: as §2
Assay [14] has as its system Streptococcus mutans. Put plainly: Antibacterial activity against Streptococcus mutans ATCC 25175 assessed as reduction in bacterial growth incubated for 24 hrs by broth microdilution assay. The class given is functional. In a few lines:
as §2

For assay [15], the system named is Streptococcus pyogenes. The assay is described as follows: Antibacterial activity against Streptococcus pyogenes ATCC 19615 assessed as reduction in bacterial growth incubated for 24 hrs by broth microdilution assay. The class given is functional. In a few lines: as §2
Assay [16] concerns NHDF. Put plainly: Cytotoxicity against human NHDF cells assessed as reduction in cell viability incubated for 72 hrs by MTT assay. Format: cell-based. A general note: Tetrazolium assays rely on reduction of a dye to a coloured formazan, in cell work by metabolically active cells.
Assay [17] concerns B16-F10. The assay is described as follows: Cytotoxicity against mouse B16-F10 cells assessed as reduction in cell viability incubated for 72 hrs by MTT assay. The class given is cell-based. The conditions noted are these: B16-F10, 72 h.
Assay [18] has as its system Candida albicans. The assay is described as follows: Antifungal activity against Candida albicans ATCC 2091 assessed as reduction in fungal growth incubated for 48 hrs by broth microdilution assay. The class given is functional. A digest of the protocol: as §3
Assay [19] relates to Pseudomonas aeruginosa. Put plainly: Antibacterial activity against Pseudomonas aeruginosa ATCC 9027 assessed as reduction in bacterial growth incubated for 24 hrs by broth microdilution assay. The class given is functional. A digest of the protocol:
as §2

Assay [20] concerns Candida albicans. The assay is described as follows: Antifungal activity against Candida albicans ATCC […] assessed as reduction in fungal growth incubated for 48 hrs by broth microdilution assay. Format: functional. In a few lines: as §3
The test system of assay [21] is Escherichia coli. Put plainly: Antibacterial activity against Escherichia coli ATCC 25922 assessed as reduction in bacterial growth incubated for 24 hrs by broth microdilution assay. Format: functional. A digest of the protocol:
as §2

Structures are written as SMILES. Values after ≈ are worked out from the molar mass of the structure shown.

Regarding `N/C(=N\NC(=S)N1CCCC1)c1cc(N2CCCC2)ccn1`, the MIC in [1] and in [2] was 6.25 µg/mL (≈ 19.6 µM) each time.
Consider `O=C(O)c1cn(C2CC2)c2cc(N3CCNCC3)c(F)cc2c1=O` [CIPROFLOXACIN], for which the MIC in [3] stood at 0.24 µg/mL (≈ 0.724 µM); in [4], 0.12 µg/mL (≈ 0.362 µM); in [5], 0.03 µg/mL (≈ 0.0905 µM); in assay [6] it was 0.98 µg/mL (≈ 2.96 µM); in assay [7] it was 0.49 µg/mL (≈ 1.48 µM); in assay [8], 0.03 µg/mL (≈ 0.0905 µM). The minimum inhibitory concentration (MIC) in assay [9] was found to be 0.49 µg/mL (≈ 1.48 µM); in [10], 0.12 µg/mL (≈ 0.362 µM); in [11], 0.24 µg/mL (≈ 0.724 µM).
Consider `N/C(=N\NC(=S)N1CCN(c2ccccc2)CC1)c1cc(N2CCCC2)ccn1`, for which the minimal inhibitory concentration (MIC) in [1] and in [2] was 6.25 µg/mL (≈ 15.3 µM) in each case.
Turning to `N/C(=N\NC(=S)N1CCCCC1)c1cc(N2CCCC2)ccn1`, the minimal inhibitory concentration (MIC) in [1] and in assay [2] was 6.25 µg/mL (≈ 18.8 µM) each time.
As to `OC(Cn1cncn1)(Cn1cncn1)c1ccc(F)cc1F` [FLUCONAZOLE], the MIC in assay [12] is 1.95 µg/mL (≈ 6.37 µM).
Consider `N/C(=N\NC(=S)N1CCN(c2ccccc2)CC1)c1cc(Oc2ccccc2)ccn1`, for which the MIC in assay [1] and in [2] was 25 µg/mL (≈ 57.8 µM) in each case.
On to `NC(=O)c1cnccn1` [PYRAZINAMIDE], for which the MIC was 25 µg/mL (≈ 203 µM) in assay [1] and > 400 µg/mL in assay [2].
In the same order, the values of `N/C(=N\NC(=S)N1CCN(c2ccccc2)CC1)c1cc(Sc2ccccc2)ccn1` are 25 µg/mL (≈ 55.7 µM) and 25 µg/mL (≈ 55.7 µM).
In the same order, the values of `N/C(=N\NC(=S)N1CCCC1)c1cc(Sc2ccccc2)ccn1` are 6.25 µg/mL (≈ 17.5 µM) and 6.25 µg/mL (≈ 17.5 µM).
As to `CN[C@H](CC(C)C)C(=O)N[C@H]1C(=O)N[C@@H](CC(N)=O)C(=O)N[C@H]2C(=O)N[C@H]3C(=O)N[C@H](C(=O)N[C@H](C(=O)O)c4cc(O)cc(O)c4-c4cc3ccc4O)[C@H](O)c3ccc(c(Cl)c3)Oc3cc2cc(c3O[C@@H]2O[C@H](CO)[C@@H](O)[C@H](O)[C@H]2O[C@H]2C[C@](C)(N)[C@H](O)[C@H](C)O2)Oc2ccc(cc2Cl)[C@H]1O` [VANCOMYCIN], the MIC in [3] stood at 0.49 µg/mL (≈ 0.338 µM); in assay [4] it was 0.98 µg/mL (≈ 0.676 µM); in assay [13], 0.24 µg/mL (≈ 0.166 µM); in [5], 0.24 µg/mL (≈ 0.166 µM); in assay [6] it was 0.12 µg/mL (≈ 0.0828 µM); in assay [7], 0.98 µg/mL (≈ 0.676 µM). Moreover, the MIC is 0.98 µg/mL (≈ 0.676 µM) in assay [9], 0.98 µg/mL (≈ 0.676 µM) in assay [14], 0.49 µg/mL (≈ 0.338 µM) in [11] and 0.24 µg/mL (≈ 0.166 µM) in assay [15].
For `N/C(=N\NC(=S)N1CCOCC1)c1cc(N2CCN(c3ccccc3)CC2)ccn1`, the minimal inhibitory concentration (MIC) in [1] and in assay [2] was 6.25 µg/mL (≈ 14.7 µM) throughout.
Consider `N/C(=N\NC(=S)N1CCCC1)c1cc(N2CCOCC2)ccn1`, for which the MIC in assay [1] and in assay [2] was 6.25 µg/mL (≈ 18.7 µM) in each case.
As to `N/C(=N\NC(=S)N1CCCCC1)c1cc(Sc2ccccc2)ccn1`, the minimum inhibitory concentration (MIC) in assay [1] and in assay [2] was 12.5 µg/mL (≈ 33.6 µM) each time.
For the molecule `N/C(=N\NC(=S)N1CCCCC1)c1cc(Oc2ccccc2)ccn1`, the minimal inhibitory concentration (MIC) in assay [1] and in assay [2] was 12.5 µg/mL (≈ 35.2 µM) in each case.
As for `N/C(=N\NC(=S)N1CCN(c2ccccc2)CC1)c1cc(N2CCN(c3ccccc3)CC2)ccn1`, the minimal inhibitory concentration (MIC) in [1] and in assay [2] was 25 µg/mL (≈ 49.9 µM) each time.
Consider `NNC(=O)c1ccncc1` [ISONIAZID], for which the minimal inhibitory concentration (MIC) in assay [1] stood at 3.1 µg/mL (≈ 22.6 µM); in assay [2], 12.5 µg/mL (≈ 91.1 µM).
Take `N/C(=N\NC(=S)N1CCOCC1)c1cc(N2CCOCC2)ccn1`: the MIC was 15.6 µg/mL (≈ 44.5 µM) in assay [3]; 31.3 µg/mL (≈ 89.3 µM) in [4]; > 1000 µg/mL in assay [13]; 3.1 µg/mL (≈ 8.85 µM) in assay [1]; 31.3 µg/mL (≈ 89.3 µM) in assay [5]; 7.8 µg/mL (≈ 22.3 µM) in [6]. Moreover, the MIC in assay [7] was 15.6 µg/mL (≈ 44.5 µM); in assay [18], 31.3 µg/mL (≈ 89.3 µM); in [8] it was > 1000 µg/mL; in [9], 15.6 µg/mL (≈ 44.5 µM); in assay [10], 31.3 µg/mL (≈ 89.3 µM); in assay [19] it was > 1000 µg/mL. Also, the MIC in assay [20] was 31.3 µg/mL (≈ 89.3 µM); in assay [21], > 1000 µg/mL; in assay [2], 3.1 µg/mL (≈ 8.85 µM); in assay [12], 31.3 µg/mL (≈ 89.3 µM); in assay [14] it was 1000 µg/mL (≈ 2850 µM); in [11], 15.6 µg/mL (≈ 44.5 µM). The minimum inhibitory concentration (MIC) in [15] was found to be 1000 µg/mL (≈ 2850 µM). Besides, the concentration for half-maximal inhibition (IC50) result in assay [16] was “Not Active”; in assay [17], 17.8 µg/mL (≈ 50.9 µM).
For `N/C(=N\NC(=S)N1CCCCC1)c1cc(N2CCOCC2)ccn1`, the MIC in assay [1] and in assay [2] was 6.25 µg/mL (≈ 17.9 µM) each time.
`N/C(=N\NC(=S)N1CCCC1)c1cc(N2CCN(c3ccccc3)CC2)ccn1`: the minimal inhibitory concentration (MIC) in assay [1] and in assay [2] was 12.5 µg/mL (≈ 30.5 µM) each time.
For the molecule `N/C(=N\NC(=S)N1CCCCC1)c1cc(N2CCN(c3ccccc3)CC2)ccn1`, the MIC in [1] and in assay [2] was 25 µg/mL (≈ 59 µM) throughout.
As to `N/C(=N\NC(=S)N1CCN(c2ccccc2)CC1)c1cc(N2CCOCC2)ccn1`, the minimal inhibitory concentration (MIC) in assay [1] and in [2] was 6.25 µg/mL (≈ 14.7 µM) in each case.

Broadly, the MIC is the least concentration at which growth counts as inhibited. A word on the IC50: it is the point on the concentration scale where inhibition reaches its midpoint.
